Reference: ChEMBL document CHEMBL3352316, “Optimization of physicochemical properties and safety profile of novel bacterial topoisomerase type II inhibitors (NBTIs) with activity against Pseudomonas aeruginosa” (Bioorg Med Chem, 2014)
≈ marks a conversion by molar mass, not a printed value.

Experiments:
[1] = Aqueous solubility of the compound; format: physicochemical; settings: buffer
Pseudomonas aeruginosa [2] = experiment: Antimicrobial activity against Pseudomonas aeruginosa PAO1 after 18 to 20 hrs by broth microdilution; format: functional
Summary of the method: (§1)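 Broth microdilution followed CLSI guidelines in Mueller Hinton broth. Inocula were grown 18–20 h at 35 °C on blood agar. Compound in DMSO was tested in doubling dilutions from 64 to 0.06 µg/mL, at 2% DMSO final. Plates were incubated 18–20 h and read at OD 620 nm. MIC was taken as the concentration giving >90% growth inhibition.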

Escherichia coli [3] = experiment: Antimicrobial activity against Escherichia coli W3110 after 18 to 20 hrs by broth microdilution; format: functional; settings: K-12 substr. W3110; summary of the method: as §1
Pseudomonas aeruginosa [4] = experiment: Antimicrobial activity against Pseudomonas aeruginosa clinical isolate after 18 to 20 hrs by broth microdilution; format: functional; summary of the method: as §1
Escherichia coli [5] = experiment: Antimicrobial activity against Escherichia coli after 18 to 20 hrs by broth microdilution; format: functional; summary of the method: as §1
Klebsiella pneumoniae = experiment: Antimicrobial activity against Klebsiella pneumoniae after 18 to 20 hrs by broth microdilution; format: functional; summary of the method: as §1
[6] = Clearance in rat at 10 mg/kg, iv; format: ADME, organism-based; set-up: dose 10 mg/kg, route intravenous; settings: in vivo
Summary of the method: (§2)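 Male rats (Wistar Han) and Beagle dogs received 10 mg/kg as a 15 min iv infusion. Serial 200 µL whole-blood samples were taken from 0 to 24 h. Plasma levels were measured by LC–MS/MS against a standard curve after methanol protein precipitation. Parameters were estimated non-compartmentally.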

[7] = Volume of distribution in rat at 10 mg/kg, iv; format: ADME, organism-based; set-up: dose 10 mg/kg, route intravenous; settings: in vivo; summary of the method: as §2
[8] = Half life in rat at 10 mg/kg, iv; format: ADME, organism-based; set-up: dose 10 mg/kg, route intravenous; settings: in vivo; summary of the method: as §2
[9] = AUC in rat at 10 mg/kg, iv; format: ADME, organism-based; set-up: dose 10 mg/kg, route intravenous; settings: plasma; summary of the method: as §2
[10] = Bioavailability in rat at 10 mg/kg, […]; format: ADME, organism-based; settings: in vivo
[11] = Clearance in beagle dog at 10 mg/kg, iv; format: ADME, organism-based, Canis lupus familiaris; set-up: dose 10 mg/kg, route intravenous; settings: in vivo; summary of the method: as §2
[12] = Volume of distribution in beagle dog at 10 mg/kg, iv; format: ADME, organism-based, Canis lupus familiaris; set-up: dose 10 mg/kg, route intravenous; settings: in vivo; summary of the method: as §2
[13] = AUC in beagle dog at 10 mg/kg, iv; format: ADME, organism-based, Canis lupus familiaris; set-up: dose 10 mg/kg, route intravenous; settings: plasma; summary of the method: as §2
[14] = target: 5-hydroxytryptamine receptor 4 (Homo sapiens) (UniProt Q13639); experiment: Inhibition of 5-HT4 receptor (unknown origin) at 30 uM
Chain of 5-hydroxytryptamine receptor 4 (Homo sapiens) (Q13639 whole entry): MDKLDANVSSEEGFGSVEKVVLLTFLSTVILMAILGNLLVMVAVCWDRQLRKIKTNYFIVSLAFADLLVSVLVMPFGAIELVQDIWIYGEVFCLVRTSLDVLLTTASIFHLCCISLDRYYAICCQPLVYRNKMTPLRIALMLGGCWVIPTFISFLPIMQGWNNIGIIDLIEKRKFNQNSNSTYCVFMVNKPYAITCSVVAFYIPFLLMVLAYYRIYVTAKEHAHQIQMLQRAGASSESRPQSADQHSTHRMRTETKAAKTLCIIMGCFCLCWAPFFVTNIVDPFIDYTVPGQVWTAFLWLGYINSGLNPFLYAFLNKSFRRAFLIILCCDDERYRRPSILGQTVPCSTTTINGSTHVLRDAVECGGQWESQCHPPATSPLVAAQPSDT

[15] = target: Sodium-dependent serotonin transporter (Homo sapiens) (UniProt P31645); experiment: Inhibition of SERT (unknown origin) at 30 uM
Chain of Sodium-dependent serotonin transporter (Homo sapiens) (P31645 whole entry, looked up): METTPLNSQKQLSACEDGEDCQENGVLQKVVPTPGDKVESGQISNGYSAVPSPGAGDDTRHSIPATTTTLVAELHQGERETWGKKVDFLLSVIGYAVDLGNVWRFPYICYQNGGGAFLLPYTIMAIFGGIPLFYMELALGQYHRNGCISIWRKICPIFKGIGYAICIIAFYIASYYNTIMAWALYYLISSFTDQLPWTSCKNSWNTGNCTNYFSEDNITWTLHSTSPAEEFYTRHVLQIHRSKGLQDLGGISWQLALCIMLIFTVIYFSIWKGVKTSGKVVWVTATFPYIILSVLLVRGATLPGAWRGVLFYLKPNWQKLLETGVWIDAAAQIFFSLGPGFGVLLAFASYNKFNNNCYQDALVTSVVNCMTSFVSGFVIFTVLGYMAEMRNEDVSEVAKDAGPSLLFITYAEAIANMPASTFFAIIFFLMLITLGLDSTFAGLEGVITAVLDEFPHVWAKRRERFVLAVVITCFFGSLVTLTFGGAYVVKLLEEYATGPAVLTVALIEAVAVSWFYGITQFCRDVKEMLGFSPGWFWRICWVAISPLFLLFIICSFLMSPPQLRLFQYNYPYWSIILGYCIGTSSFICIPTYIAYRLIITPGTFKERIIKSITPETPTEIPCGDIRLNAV

[16] = target: Potassium voltage-gated channel subfamily A member 5 (Homo sapiens, UniProt P22460); experiment: Inhibition of potassium channel Kv1.5 (unknown origin)
Chain of Potassium voltage-gated channel subfamily A member 5 (P22460 whole entry): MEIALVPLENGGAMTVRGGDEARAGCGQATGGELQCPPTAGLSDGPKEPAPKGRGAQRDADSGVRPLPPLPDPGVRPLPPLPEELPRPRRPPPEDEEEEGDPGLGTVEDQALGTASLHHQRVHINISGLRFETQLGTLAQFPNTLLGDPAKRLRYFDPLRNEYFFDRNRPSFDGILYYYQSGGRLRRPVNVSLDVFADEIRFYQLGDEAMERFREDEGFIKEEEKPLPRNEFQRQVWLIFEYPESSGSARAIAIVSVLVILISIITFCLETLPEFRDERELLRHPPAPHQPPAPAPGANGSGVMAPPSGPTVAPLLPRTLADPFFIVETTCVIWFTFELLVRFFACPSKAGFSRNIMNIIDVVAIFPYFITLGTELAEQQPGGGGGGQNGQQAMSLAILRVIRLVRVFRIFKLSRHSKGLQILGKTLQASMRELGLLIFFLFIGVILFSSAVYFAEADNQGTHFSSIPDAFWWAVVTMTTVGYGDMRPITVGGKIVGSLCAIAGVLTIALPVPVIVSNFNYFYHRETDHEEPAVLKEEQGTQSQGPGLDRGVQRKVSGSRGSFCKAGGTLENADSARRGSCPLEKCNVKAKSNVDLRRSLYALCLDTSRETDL
Summary of the method: (§3)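 Automated IonWorks patch clamp was run on CHO or HEK cells expressing each channel. A channel-specific voltage pulse was applied before compound and again about 3 min after addition.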

[17] = target: T1, A-type voltage-gated potassium channel KCND3 (Homo sapiens, UniProt Q9UK17); experiment: Inhibition of potassium channel Kv4.3 (unknown origin); summary of the method: as §3
T1 sequence (Q9UK17 whole entry): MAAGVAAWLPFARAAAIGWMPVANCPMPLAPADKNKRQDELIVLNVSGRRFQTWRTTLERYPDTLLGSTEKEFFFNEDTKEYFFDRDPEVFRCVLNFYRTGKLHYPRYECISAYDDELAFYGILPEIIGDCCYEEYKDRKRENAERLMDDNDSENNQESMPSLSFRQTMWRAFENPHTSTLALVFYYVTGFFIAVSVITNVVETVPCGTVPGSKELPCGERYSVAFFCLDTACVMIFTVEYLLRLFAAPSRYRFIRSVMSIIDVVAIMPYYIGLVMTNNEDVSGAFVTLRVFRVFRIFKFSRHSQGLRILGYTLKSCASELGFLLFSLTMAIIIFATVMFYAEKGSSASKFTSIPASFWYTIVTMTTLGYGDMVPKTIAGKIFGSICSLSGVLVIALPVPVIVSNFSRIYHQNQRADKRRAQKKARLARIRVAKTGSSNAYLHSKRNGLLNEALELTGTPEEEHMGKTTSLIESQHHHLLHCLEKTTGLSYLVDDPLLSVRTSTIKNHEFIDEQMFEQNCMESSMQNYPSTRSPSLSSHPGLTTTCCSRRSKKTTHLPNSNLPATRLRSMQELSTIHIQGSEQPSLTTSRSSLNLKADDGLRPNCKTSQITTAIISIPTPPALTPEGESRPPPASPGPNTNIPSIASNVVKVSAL

[18] = target: Voltage-dependent T-type calcium channel subunit alpha-1H (Homo sapiens, UniProt O95180); experiment: Inhibition of […] channel Cav3.2 (unknown origin); summary of the method: as §3
Chain of Voltage-dependent T-type calcium channel subunit alpha-1H (O95180 whole entry): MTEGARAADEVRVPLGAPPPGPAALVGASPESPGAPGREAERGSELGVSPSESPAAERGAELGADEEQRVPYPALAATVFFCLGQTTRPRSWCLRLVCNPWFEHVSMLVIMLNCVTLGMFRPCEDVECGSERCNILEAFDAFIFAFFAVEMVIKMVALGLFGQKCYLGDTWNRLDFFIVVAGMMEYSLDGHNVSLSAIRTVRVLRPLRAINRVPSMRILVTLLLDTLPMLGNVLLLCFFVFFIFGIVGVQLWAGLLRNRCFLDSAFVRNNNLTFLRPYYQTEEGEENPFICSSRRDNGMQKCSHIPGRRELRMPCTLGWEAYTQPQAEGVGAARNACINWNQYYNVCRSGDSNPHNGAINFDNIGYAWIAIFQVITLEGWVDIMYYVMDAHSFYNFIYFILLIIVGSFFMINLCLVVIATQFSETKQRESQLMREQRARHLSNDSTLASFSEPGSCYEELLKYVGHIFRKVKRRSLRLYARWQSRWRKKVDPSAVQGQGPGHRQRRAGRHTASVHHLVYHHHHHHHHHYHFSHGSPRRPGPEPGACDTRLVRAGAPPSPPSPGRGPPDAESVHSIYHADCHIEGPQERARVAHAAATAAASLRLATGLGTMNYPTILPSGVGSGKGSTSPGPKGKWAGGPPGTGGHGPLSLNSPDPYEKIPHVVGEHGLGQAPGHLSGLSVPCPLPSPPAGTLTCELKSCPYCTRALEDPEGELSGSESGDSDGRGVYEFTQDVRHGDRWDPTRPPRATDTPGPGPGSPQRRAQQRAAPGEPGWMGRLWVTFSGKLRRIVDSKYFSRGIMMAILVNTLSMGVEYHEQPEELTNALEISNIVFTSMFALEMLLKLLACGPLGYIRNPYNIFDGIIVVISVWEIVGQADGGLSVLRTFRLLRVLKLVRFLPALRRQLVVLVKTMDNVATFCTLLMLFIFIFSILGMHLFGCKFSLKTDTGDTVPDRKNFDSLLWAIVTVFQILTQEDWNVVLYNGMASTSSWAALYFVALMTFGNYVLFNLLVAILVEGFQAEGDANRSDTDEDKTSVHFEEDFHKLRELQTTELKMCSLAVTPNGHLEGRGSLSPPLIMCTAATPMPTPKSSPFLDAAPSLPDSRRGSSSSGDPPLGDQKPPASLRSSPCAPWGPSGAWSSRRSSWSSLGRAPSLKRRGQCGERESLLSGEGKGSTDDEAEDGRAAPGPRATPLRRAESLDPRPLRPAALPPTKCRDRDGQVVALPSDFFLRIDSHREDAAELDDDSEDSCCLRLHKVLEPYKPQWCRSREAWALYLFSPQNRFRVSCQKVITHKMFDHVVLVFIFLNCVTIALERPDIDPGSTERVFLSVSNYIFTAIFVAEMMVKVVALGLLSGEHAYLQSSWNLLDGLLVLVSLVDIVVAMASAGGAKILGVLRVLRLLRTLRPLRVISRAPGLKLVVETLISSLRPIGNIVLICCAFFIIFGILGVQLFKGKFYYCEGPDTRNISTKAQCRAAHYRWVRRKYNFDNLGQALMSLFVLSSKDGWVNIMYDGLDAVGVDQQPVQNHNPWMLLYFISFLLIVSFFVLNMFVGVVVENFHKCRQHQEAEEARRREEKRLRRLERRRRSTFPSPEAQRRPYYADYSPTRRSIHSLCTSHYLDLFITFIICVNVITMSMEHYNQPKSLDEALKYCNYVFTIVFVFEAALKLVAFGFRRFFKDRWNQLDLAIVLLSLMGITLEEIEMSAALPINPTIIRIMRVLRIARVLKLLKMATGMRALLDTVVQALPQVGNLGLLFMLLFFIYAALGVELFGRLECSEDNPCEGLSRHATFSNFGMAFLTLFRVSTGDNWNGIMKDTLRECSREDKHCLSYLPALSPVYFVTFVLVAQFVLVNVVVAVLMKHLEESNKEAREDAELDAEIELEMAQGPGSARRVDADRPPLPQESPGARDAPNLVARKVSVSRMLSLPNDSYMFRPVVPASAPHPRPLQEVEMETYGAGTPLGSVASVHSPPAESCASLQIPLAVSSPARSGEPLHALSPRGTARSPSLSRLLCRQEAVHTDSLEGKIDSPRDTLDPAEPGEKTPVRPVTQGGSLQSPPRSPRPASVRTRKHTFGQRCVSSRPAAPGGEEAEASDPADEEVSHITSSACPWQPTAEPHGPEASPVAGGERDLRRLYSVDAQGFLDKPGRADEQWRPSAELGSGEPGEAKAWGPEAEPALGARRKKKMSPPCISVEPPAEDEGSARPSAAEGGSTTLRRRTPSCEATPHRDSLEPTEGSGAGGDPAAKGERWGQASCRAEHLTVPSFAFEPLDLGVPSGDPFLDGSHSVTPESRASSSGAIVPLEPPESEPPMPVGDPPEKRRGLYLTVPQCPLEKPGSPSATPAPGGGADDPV

[19] = target: T2, Potassium/sodium hyperpolarization-activated cyclic nucleotide-gated channel 4 (Homo sapiens, UniProt Q9Y3Q4); experiment: Inhibition of potassium channel HCN4 (unknown origin); summary of the method: as §3
T2 sequence (Q9Y3Q4 whole entry): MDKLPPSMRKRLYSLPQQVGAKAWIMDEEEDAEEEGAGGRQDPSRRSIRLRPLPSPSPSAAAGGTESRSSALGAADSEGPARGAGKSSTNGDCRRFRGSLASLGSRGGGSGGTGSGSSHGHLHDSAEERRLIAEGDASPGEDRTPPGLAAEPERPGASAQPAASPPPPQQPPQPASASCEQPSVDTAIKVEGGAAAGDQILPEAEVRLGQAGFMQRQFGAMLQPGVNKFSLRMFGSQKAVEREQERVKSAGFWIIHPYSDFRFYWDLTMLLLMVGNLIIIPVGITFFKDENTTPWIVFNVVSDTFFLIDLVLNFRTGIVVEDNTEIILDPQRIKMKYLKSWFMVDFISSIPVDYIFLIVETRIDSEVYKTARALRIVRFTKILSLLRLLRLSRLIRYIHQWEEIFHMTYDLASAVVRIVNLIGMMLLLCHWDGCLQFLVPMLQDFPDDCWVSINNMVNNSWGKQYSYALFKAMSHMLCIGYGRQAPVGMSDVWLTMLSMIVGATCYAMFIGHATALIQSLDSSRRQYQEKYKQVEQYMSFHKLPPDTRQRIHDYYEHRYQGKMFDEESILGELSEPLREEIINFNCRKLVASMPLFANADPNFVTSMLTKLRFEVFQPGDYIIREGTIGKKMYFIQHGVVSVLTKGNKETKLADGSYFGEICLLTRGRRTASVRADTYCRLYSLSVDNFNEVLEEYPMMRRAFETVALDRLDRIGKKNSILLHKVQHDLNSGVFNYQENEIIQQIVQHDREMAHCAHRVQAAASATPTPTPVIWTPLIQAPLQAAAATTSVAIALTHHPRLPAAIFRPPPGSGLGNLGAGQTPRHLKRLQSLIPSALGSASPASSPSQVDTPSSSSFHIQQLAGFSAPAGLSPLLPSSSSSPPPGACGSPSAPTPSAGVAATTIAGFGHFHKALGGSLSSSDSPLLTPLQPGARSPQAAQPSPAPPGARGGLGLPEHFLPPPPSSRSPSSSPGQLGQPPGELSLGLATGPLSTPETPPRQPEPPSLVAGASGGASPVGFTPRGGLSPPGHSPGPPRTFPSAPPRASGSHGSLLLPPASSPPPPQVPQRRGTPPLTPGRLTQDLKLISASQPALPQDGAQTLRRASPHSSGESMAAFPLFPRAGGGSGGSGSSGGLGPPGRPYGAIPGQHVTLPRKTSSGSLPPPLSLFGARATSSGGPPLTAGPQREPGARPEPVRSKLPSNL

For `COc1ccc2ncc(=O)n(CCN3CCC(NCc4ccc5c(n4)NC(=O)CO5)CC3)c2c1`, the solubility [1] was > 333 µM, the MIC90 (Pseudomonas aeruginosa [2]) was 1 µg/mL (≈ 2.15 µM) and the MIC90 (Escherichia coli [3]) was 0.13 µg/mL (≈ 0.28 µM). For the same molecule, the MIC90 (Pseudomonas aeruginosa [4]) was 4 µg/mL (≈ 8.61 µM), the MIC90 (Escherichia coli [5]) was 0.25 µg/mL (≈ 0.538 µM) and the MIC90 (Klebsiella pneumoniae) was 4 µg/mL (≈ 8.61 µM). For the same molecule, the clearance [6] was 252 mL/min/kg, the Vd [7] was 23 L/kg and the half-life [8] was 1.9 h. For the same molecule, the AUC [9] was 190 ng·h/mL, the bioavailability [10] was 18% and the clearance [11] was 8.5 mL/min/kg. The Vd [12] was 2 L/kg, the AUC [13] was 6800 ng·h/mL and the inhibition [14] was 99%. The inhibition [15] was 77%, the IC50 [16] was > 100 µM and the IC50 [17] was > 100 µM. The IC50 [18] was > 100 µM and the IC50 [19] was > 100 µM.
In the case of `N[C@@H](Cn1c(=O)cnc2ccc(F)cc21)[C@H]1CC[C@H](NCc2ncc3c(n2)NC(=O)CO3)CC1`, the solubility [1] is reported as > 333 µM, the MIC90 (Pseudomonas aeruginosa [2]) is reported as 0.5 µg/mL (≈ 1.07 µM) and the MIC90 (Escherichia coli [3]) is reported as < 0.06 µg/mL. For the same molecule, the MIC90 (Pseudomonas aeruginosa [4]) was 4 µg/mL (≈ 8.56 µM), the MIC90 (Escherichia coli [5]) was 1 µg/mL (≈ 2.14 µM) and the MIC90 (Klebsiella pneumoniae) was 16 µg/mL (≈ 34.2 µM). For the same molecule, the clearance [6] was 46 mL/min/kg, the Vd [7] was 9 L/kg and the half-life [8] was 10 h. The AUC [9] was 3300 ng·h/mL, the bioavailability [10] was 2% and the clearance [11] was 14 mL/min/kg. It also gave a Vd [12] of 4 L/kg, an AUC [13] of 12000 ng·h/mL and an inhibition [14] of 7%. For the same molecule, the inhibition [15] was 32%, the IC50 [16] was > 100 µM and the IC50 [17] was > 100 µM. The IC50 [18] was > 100 µM and the IC50 [19] was > 100 µM.
